From ChEMBL document CHEMBL1138914, “Design, synthesis, and structure-activity relationships of novel 2-substituted pyrazinoylguanidine epithelial sodium channel blockers: drugs for cystic fibrosis and chronic bronchitis” (J Med Chem, 2006) come the findings set out here.

The subject of the test is Epithelial cell. In words: Recovery of short-circuit current in dog primary bronchial epithelial cells. It counts as functional, Canis lupus familiaris. Summed up:
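Canine primary bronchial epithelial monolayers in modified Ussing chambers, KRB pH 7.4, 37 °C, voltage clamped to 0 mV. After a full apical concentration-effect series, the mucosal bath was replaced with KRB three consecutive times. Short-circuit current was read 3 min after the third wash and expressed as percent of starting (basal) current.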
Consider `N/C(=N\C(=O)c1nc(Cl)c(N)nc1N)NCCCCCCc1ccccc1`, for which the Activity came out at 12%.
On to `N/C(=N\C(=O)c1nc(Cl)c(N)nc1N)NCCCCc1ccccc1OCCO`, for which the Activity turned out to be 21%.
`N/C(=N\C(=O)c1nc(Cl)c(N)nc1N)NCCCCc1ccc(OCC(=O)O)cc1` showed an Activity of 79%.
Turning to `COc1ccc(CCCCC/N=C(\N)NC(=O)c2nc(Cl)c(N)nc2N)cc1`, the Activity stood at 5.5%.
To `N/C(=N\C(=O)c1nc(Cl)c(N)nc1N)NCCCCc1ccc(OC[C@H](O)CO)cc1` belongs 25%; to `N/C(=N\C(=O)c1nc(Cl)c(N)nc1N)NCCCCc1ccccc1`, 16%.
To `N/C(=N\C(=O)c1nc(Cl)c(N)nc1N)NCCc1ccc(O)cc1` belongs 65%; to `N/C(=N\C(=O)c1nc(Cl)c(N)nc1N)NCCCCCCCCc1ccccc1`, 12%.
To `N/C(=N\C(=O)c1nc(Cl)c(N)nc1N)NCCCCc1ccc(O)cc1` belongs 24%.
`CCCCCC/N=C(\N)NC(=O)c1nc(Cl)c(N)nc1N` registered an Activity of 24%.
Compound `COc1ccc(CCC/N=C(\N)NC(=O)c2nc(Cl)c(N)nc2N)cc1` returned an Activity of 57%.
`CCCCCCCC/N=C(\N)NC(=O)c1nc(Cl)c(N)nc1N` gave an Activity of 7%.
`N/C(=N\C(=O)c1nc(Cl)c(N)nc1N)NCCCCc1ccc(O)c(O)c1` came in with an Activity of 45%.
As for `N/C(=N\C(=O)c1nc(Cl)c(N)nc1N)NCCCCc1ccc(OCCO)cc1`, the Activity is listed as 29%.
Take `N/C(=N\C(=O)c1nc(Cl)c(N)nc1N)NCCCCCc1ccc(O)cc1`: the Activity was 29%.
`N=C(NC(=O)c1nc(Cl)c(N)nc1N)Nc1ccccc1`: the Activity was 15%.
Compound `N/C(=N\C(=O)c1nc(Cl)c(N)nc1N)NCCCCc1cccc(OCCO)c1` came in with an Activity of 30%.
`N/C(=N\C(=O)c1nc(Cl)c(N)nc1N)NCCc1ccccc1`: the Activity is recorded as 21%.
To `N/C(=N\C(=O)c1nc(Cl)c(N)nc1N)NCCCCc1ccccc1OCC(O)CO` (configuration not stated) belongs 63%.
In the case of `N/C(=N\C(=O)c1nc(Cl)c(N)nc1N)NCCCc1ccccc1`, the Activity turned out to be 23%.
To `COc1ccc(COCC/N=C(\N)NC(=O)c2nc(Cl)c(N)nc2N)cc1` belongs 72%; to `N/C(=N\C(=O)c1nc(Cl)c(N)nc1N)NCCCc1ccc(O)cc1`, 65%.
As for `N/C(=N\C(=O)c1nc(Cl)c(N)nc1N)NCCCOc1ccc(O)cc1`, the figure is 73%; as for `N/C(=N\C(=O)c1nc(Cl)c(N)nc1N)NCCCCc1ccc(N)cc1`, 36%; as for `N/C(=N\C(=O)c1nc(Cl)c(N)nc1N)NCCCCc1ccc(OCCCO)cc1`, 17%.
As to `N/C(=N\C(=O)c1nc(Cl)c(N)nc1N)NCCCCc1ccc(OC[C@@H](O)CO)cc1`, the Activity stood at 18%.
Turning to `N/C(=N\C(=O)c1nc(Cl)c(N)nc1N)NCCCCc1cccc(OCC(O)CO)c1` (configuration not stated), the Activity is reported as 37%.
In turn, `N/C(=N\C(=O)c1nc(Cl)c(N)nc1N)NCCCCc1ccc(C(=O)O)cc1` had an Activity of 65%.
Turning to `COc1ccc(OCCC/N=C(\N)NC(=O)c2nc(Cl)c(N)nc2N)cc1`, the Activity is recorded as 25%.
For the compound `N/C(=N\C(=O)c1nc(Cl)c(N)nc1N)NCCCCc1ccc(CO)cc1`, the Activity is 20%.
In the case of `N/C(=N\C(=O)c1nc(Cl)c(N)nc1N)NCCCCCc1ccccc1`, the Activity is 6%.
For the compound `N/C(=N\C(=O)c1nc(Cl)c(N)nc1N)NCCO`, the Activity is listed as 77%.
Compound `COc1ccc(CCCC/N=C(\N)NC(=O)c2nc(Cl)c(N)nc2N)cc1` had an Activity of 19%.
The compound `N/C(=N\C(=O)c1nc(Cl)c(N)nc1N)NCCCCc1ccccc1O` registered an Activity of 11%.
On to `N/C(=N\C(=O)c1nc(Cl)c(N)nc1N)NCCCCc1ccc(OCCC(=O)O)cc1`, for which the Activity came out at 65%.
The compound `COC(=O)c1ccc(CCCC/N=C(\N)NC(=O)c2nc(Cl)c(N)nc2N)cc1` yielded an Activity of 13%.
As to `N/C(=N\C(=O)c1nc(Cl)c(N)nc1N)NCCCCc1cccc(O)c1`, the Activity amounted to 14%.
`N/C(=N\C(=O)c1nc(Cl)c(N)nc1N)NCCCCc1ccc(OC2O[C@H](C(=O)O)[C@@H](O)[C@H](O)[C@H]2O)cc1` (some centres not stated) had an Activity of 86%.
As for `N/C(=N\C(=O)c1nc(Cl)c(N)nc1N)NCCCCc1ccc(OS(=O)(=O)O)cc1`, the figure is 53%.
To `N/C(=N\C(=O)c1nc(Cl)c(N)nc1N)NCCCCc1ccc(OCC(O)CO)cc1` (configuration not stated) [552-02 FREE BASE] belongs 20%; to `N=C(N)NC(=O)c1nc(Cl)c(N)nc1N` [AMILORIDE], 96%.
As for `N/C(=N\C(=O)c1nc(Cl)c(N)nc1N)NCc1ccccc1` [BENZAMIL], the Activity turned out to be 47%.
